SMILES strings stand for the structures. Active and inactive are the calls of the source. No cut-off for these calls is given here.

Data set [1] relates to Calf thymus DNA. As to the kind of experiment: Binding affinity to calf thymus DNA in 10 mM pH 7.4 Tris-Hcl buffer containing 0.1 mM EDTA and 40 mM NaCl by CD spectroscopy. To be noted: Bos taurus.
A short description of data set [2]: Displacement of thiazole orange from calf thymus double stranded DNA in presence of 10 mM pH 7.4 Tris-Hcl buffer containing 0.1 mM EDTA and […] by fluorescent intercalator displacement assay. Set-up: species or system Bos taurus.
The nature of data set [3]: Binding affinity to human Hum21 [5'-G3(T2AG3)3-3'] G-quadruplex DNA at 0.4 uM in 10 mM pH 7.4 Tris-Hcl buffer containing 0.1 mM EDTA and […] by fluorescence spectroscopy.
Data set [4] concerns the target T1, Telomerase reverse transcriptase (Homo sapiens, UniProt O14746). As to the kind of experiment: Total inhibition of telomerase isolated form human A549 cells by TRAP-LIG assay.
Data set [5] is filed under the species Homo sapiens. As to the kind of experiment: Stabilization of 32P-ATP labeled human Hum21 [5'-G3(T2AG3)3-3'] G-quadruplex DNA assessed as protection against S1 nuclease-mediated degradation at 2.5 to 7.5 uM pre-incubated for 4 hrs before S1 nuclease addition by PAGE method. The method in brief: (§1)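 5′-32P-labelled Hum21 was mixed with cold DNA and annealed in KCl; lanes were run in 50 mM KCl. G4 DNA was pre-incubated with ligand for 4 h. 2 μM DNA was digested with 20 U S1 nuclease for 2 min, quenched with acetate/CT DNA/EDTA stop buffer, and ethanol precipitated. Products ran on a 15% polyacrylamide urea sequencing gel beside an A+G ladder and were imaged by phosphorimager.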

Data set [6] concerns HeLa. As to the kind of experiment: Induction of apoptosis in human HeLa cells assessed as nuclear fragmentation at 10 uM after 12 hrs by propidium iodide staining based FACS analysis. It is filed as functional, cell-based.
The test system of data set [7] is HFF. As to the kind of experiment: Induction of apoptosis in HFF cells assessed as nuclear fragmentation at 10 uM after 12 hrs by propidium iodide staining based FACS analysis. In kind it is cell-based. To be noted: human.
Data set [8] has as its target T1, Telomerase reverse transcriptase. As to the kind of experiment: Inhibition of telomerase isolated form human A549 cells by TRAP-LIG assay.
The species entered for data set [9] is Homo sapiens. As to the kind of experiment: Stabilization of 32P-ATP labeled human Hum21 [5'-G3(T2AG3)3-3'] G-quadruplex DNA assessed as protection against S1 nuclease-mediated degradation at 2.5 to 5 uM pre-incubated for 4 hrs before S1 nuclease addition by PAGE method. The method in brief: as §1

T1 sequence (O14746 whole entry): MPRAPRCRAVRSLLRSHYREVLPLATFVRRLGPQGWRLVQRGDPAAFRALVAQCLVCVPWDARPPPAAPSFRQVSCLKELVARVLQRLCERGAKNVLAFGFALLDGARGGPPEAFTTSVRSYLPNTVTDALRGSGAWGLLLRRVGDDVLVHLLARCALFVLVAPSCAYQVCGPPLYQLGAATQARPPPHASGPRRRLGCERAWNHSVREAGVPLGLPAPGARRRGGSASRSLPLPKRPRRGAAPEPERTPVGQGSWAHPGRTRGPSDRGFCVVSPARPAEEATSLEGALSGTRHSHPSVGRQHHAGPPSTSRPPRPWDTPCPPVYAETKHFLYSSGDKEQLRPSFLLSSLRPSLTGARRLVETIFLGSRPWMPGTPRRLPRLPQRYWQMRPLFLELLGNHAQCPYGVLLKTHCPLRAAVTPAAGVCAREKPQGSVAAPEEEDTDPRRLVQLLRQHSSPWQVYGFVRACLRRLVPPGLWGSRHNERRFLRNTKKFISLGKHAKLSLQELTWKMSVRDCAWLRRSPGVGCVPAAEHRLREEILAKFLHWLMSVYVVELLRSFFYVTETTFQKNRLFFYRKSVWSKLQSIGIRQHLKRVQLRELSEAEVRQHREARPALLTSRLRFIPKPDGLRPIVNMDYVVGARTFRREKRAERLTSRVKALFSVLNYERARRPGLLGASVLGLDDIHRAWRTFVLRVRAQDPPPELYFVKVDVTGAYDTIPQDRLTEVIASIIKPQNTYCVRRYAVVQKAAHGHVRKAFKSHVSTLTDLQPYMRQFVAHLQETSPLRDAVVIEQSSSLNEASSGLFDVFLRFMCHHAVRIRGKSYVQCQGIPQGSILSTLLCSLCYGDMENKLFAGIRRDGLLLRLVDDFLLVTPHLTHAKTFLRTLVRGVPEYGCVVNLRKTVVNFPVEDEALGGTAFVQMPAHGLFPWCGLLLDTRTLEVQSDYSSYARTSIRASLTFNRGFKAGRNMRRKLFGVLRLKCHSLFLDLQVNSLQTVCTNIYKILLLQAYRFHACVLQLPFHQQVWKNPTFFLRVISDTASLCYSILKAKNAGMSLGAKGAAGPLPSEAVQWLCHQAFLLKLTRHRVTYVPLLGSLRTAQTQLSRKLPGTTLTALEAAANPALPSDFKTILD

Consider `CN1CCN(CCCCn2c3ccc(-c4nc5cc(N6CCN(C)CC6)ccc5[nH]4)cc3c3cc(-c4nc5cc(N6CCN(C)CC6)ccc5[nH]4)ccc32)CC1`, for which, in [1], the result was inactive. In addition, the DC50 result in data set [2] was “Not Active”. Also, the Kd in data set [3] was determined as 100 nM. Also, the concentration giving total telomerase inhibition in [4] was 1 µM. In addition, the result in data set [5] and in data set [6] was Active. In addition, the Activity result in [7] was “Non-toxic”. Further, in [8], the concentration for half-maximal inhibition (IC50) is 900 nM.

With `CN1CCN(CCCCn2c3ccc(-c4nc5cc(N6CCN(CCO)CC6)ccc5[nH]4)cc3c3cc(-c4nc5cc(N6CCN(CCO)CC6)ccc5[nH]4)ccc32)CC1`, the outcome in data set [1] was inactive. Further, the DC50 in [2] (read-out: DC50) was found to be 7710 nM. In [3], the Kd turned out to be 30 nM. Moreover, the result in data set [9] and in data set [6] was Active. Moreover, the concentration giving total telomerase inhibition in data set [4] was determined as 1 µM. Moreover, in [7], the Activity entry is “Non-toxic”. The compound also showed a half-inhibitory concentration (IC50) in data set [8] of 600 nM.

For the origin of these results see ChEMBL document CHEMBL3351262, “Design and synthesis of new benzimidazole-carbazole conjugates for the stabilization of human telomeric DNA, telomerase inhibition, and their selective action on cancer cells” (J Med Chem, 2014).
